Measurements: ChEMBL document CHEMBL1275363, “Design, synthesis, crystal structures, and antimicrobial activity of sulfonamide boronic acids as β-lactamase inhibitors” (J Med Chem, 2010)
One block for each compound: values may come before it. Calls of active or inactive are those of the source. No cut-off for these calls is given here.

Legend:
[1] = Inhibition of AmpC beta-lactamase
Klebsiella pneumoniae = test: Antimicrobial activity against AmpC-beta lactamase producing Klebsiella pneumoniae by disk diffusion assay; format: functional, organism-based
[2] = target: AmpC (Klebsiella pneumoniae) (UniProt Q84AD8); test: Inhibition of Klebsiella pneumoniae AmpC beta-lactamase DHA-1 assessed as increase in ceftazidime-induced antibacterial activity by disk diffusion assay
[3] = Inhibition of beta-lactamase CTX-M-9
Escherichia coli = test: Inhibition of Escherichia coli beta-lactamase class C assessed as fold decrease in Ceftazidime MIC […]
How it was run: (§1)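 MICs were measured on clinical isolates following CLSI guidelines in Mueller-Hinton medium. Inhibitor was dissolved in 50% DMSO, with final DMSO below 5%, and combined with ceftazidime at a 1:1 β-lactam:inhibitor ratio. Fold change is compared with ceftazidime alone. Values are means of three independent experiments.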

Enterobacter cloacae = test: Inhibition of Enterobacter cloacae beta-lactamase class C assessed as fold decrease in Ceftazidime MIC […]; how it was run: as §1
Citrobacter freundii = test: Inhibition of Citrobacter freundii beta-lactamase class C assessed as fold decrease in Ceftazidime MIC […]; how it was run: as §1
Pseudomonas aeruginosa = test: Inhibition of Pseudomonas aeruginosa beta-lactamase class C assessed as fold decrease in Ceftazidime MIC […]; how it was run: as §1
[4] = target: AmpC (Klebsiella pneumoniae) (UniProt Q84AD8); test: Inhibition of Klebsiella pneumoniae AmpC beta-lactamase DHA-1 assessed as fold decrease in Ceftazidime MIC […]; how it was run: as §1
[5] = target: Beta-lactamase CTX-M-14 (Escherichia coli) (UniProt Q9L5C7); test: Inhibition of Escherichia coli class A beta-lactamase CTX-M-14 assessed as fold decrease in Ceftazidime MIC […]; how it was run: as §1

Ki [1]: 189 nM
Structure (SMILES): O=[N+]([O-])c1cccc(CS(=O)(=O)NCB(O)O)c1

Ki [1]: 39 nM
Structure (SMILES): O=C(Cc1cccs1)N[C@@H](Cc1cccc(C(=O)O)c1)B(O)O

Ki [1]: 1 nM
Structure (SMILES): O=C(Cc1cccs1)N[C@H](B(O)O)c1cccc(C(=O)O)c1

Structure (SMILES): Nc1cccc(CS(=O)(=O)NCB(O)O)c1
Ki [1]: 106 nM

Structure (SMILES): CCOc1ccc2ccccc2c1S(=O)(=O)NCB(O)O
Ki [1]: 670 nM

Structure (SMILES): CS(=O)(=O)NCB(O)O [PINACOL(METHANESULFONYLAMINO)METHANEBORONATE]
Ki [1]: 789 nM

Ki [1]: 120 nM
Structure (SMILES): COC(=O)c1ccc(CS(=O)(=O)NCB2OC(C)(C)C(C)(C)O2)cc1

Activity [2]: Active | IC50 [3]: 1500 nM
Structure (SMILES): O=C(O)c1ccc(CS(=O)(=O)NCB(O)O)cc1
Activity (Klebsiella pneumoniae): inactive

Structure (SMILES): O=S(=O)(Cc1ccccc1)NCB(O)O [PINACOL(PHENYLMETHANESULFONYLAMINO)METHANEBORONATE]
Activity (Klebsiella pneumoniae): inactive | Activity [2]: Active | fold change (FC) (Escherichia coli): 8 | fold change (FC) (Enterobacter cloacae): 8 | fold change (FC) (Citrobacter freundii): 8 | fold change (FC) (Pseudomonas aeruginosa): 8 | fold change (FC) [4]: 8 | fold change (FC) [5]: 16 | IC50 [3]: 6870 nM

Structure (SMILES): O=C(Cc1ccccc1)NCB(O)O
Ki [1]: 570 nM

Structure (SMILES): Cc1ccc(S(=O)(=O)NCB(O)O)cc1
Ki [1]: 210 nM

Structure (SMILES): O=S(=O)(Cc1ccccc1)N[C@@H](Cc1ccccc1)B(O)O
Ki [1]: 3720 nM
